hERG protect: compounds protecting human hERG from proarrhythmic drug block; activation (rescue from dofetilide block), less the hit threshold, % at 10 µM; 310,000 compounds, 0.51% hits; Q12809; AID 1511; CHO-hERG, FluxOR thallium flux, dofetilide IC70 present;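 active = activation above the mean of controls blocked by dofetilide plus 5 SD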;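 note: thallium influx through hERG after potassium depolarization seen as dye fluorescence rise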
KCNK3 block: human KCNK3 channel inhibition, primary screen; O14649; CHO-KCNK3 thallium flux, FluxOR fluorescence; stronger effect = lower value; B-score at 10 µM; 340,000 compounds, 0.84% hits; AID 602410;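 active = B-score under library mean minus 4 SD, starting fluorescence ratio at most library mean plus 5 SD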;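 note: more negative B-score means stronger inhibition of thallium flux through KCNK3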
KCNQ1 inh: human KCNQ1 channel inhibition; P51787; CHO-K1 KCNQ1, FluxOR thallium flux fluorescence; stronger effect = higher value; B-score at 10 µM; 310,000 compounds, 1.3% hits;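 active = compounds whose thallium flux B-score, printed positive for inhibition, exceeds three library SD while starting fluorescence stays within three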;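 note: channel opened by potassium depolarization with thallium stimulus after 20 min compound exposure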
Target sequence (P51787 whole entry, looked up): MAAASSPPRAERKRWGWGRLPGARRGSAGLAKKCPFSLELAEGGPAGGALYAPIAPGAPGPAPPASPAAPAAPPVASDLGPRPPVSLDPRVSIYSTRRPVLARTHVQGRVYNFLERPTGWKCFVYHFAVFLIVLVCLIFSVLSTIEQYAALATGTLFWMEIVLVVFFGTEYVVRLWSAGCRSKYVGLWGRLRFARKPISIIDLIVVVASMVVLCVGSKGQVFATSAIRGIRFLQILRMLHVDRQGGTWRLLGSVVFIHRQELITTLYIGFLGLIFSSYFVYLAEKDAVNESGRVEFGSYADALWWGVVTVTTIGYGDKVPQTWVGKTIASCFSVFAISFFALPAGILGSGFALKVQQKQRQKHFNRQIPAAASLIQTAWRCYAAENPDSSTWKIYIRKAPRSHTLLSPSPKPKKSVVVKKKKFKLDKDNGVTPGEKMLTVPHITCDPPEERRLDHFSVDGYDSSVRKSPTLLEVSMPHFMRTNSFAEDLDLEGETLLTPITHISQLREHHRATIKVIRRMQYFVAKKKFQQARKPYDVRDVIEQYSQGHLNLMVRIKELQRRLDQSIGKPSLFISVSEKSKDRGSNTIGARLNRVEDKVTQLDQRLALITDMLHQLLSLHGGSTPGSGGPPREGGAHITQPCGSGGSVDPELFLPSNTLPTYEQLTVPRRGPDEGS
KCNK9 block: blocks the human KCNK9 two-pore domain potassium channel; Q9NPC2; HEK293 KCNK9, FluxOR thallium flux fluorescence; stronger effect = lower value; B-score at 10 µM; 310,000 compounds, 1.2% hits; AID 488922;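 active = ratio B-score over 3 SD below the library mean, with starting fluorescence within 5 SD of its mean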;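 note: negative B-score means less thallium flux so channel inhibition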
KCNQ1 act: human KCNQ1 channel potentiation or activation. P51787. CHO-K1 KCNQ1, thallium flux FluxOR fluorescence; stronger effect = higher value. B-score at 10 µM. 310,000 compounds, 0.35% hits;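 active = fluorescence ratio B-score, a plate-corrected score, at least three library SD, with initial intensity B-score within 5 SD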
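Material: CHO-K1 cells stably expressing KCNQ1. Medium: assay buffer for compound exposure, DMSO matched across wells. Reagent: K+/Tl+ depolarizing stimulus. Compound dosing: single-concentration screen. Times: 37 °C overnight plating, 90-min dark dye load, 20-min compound pretreatment. Technique: FluxOR Tl+ flux fluorescence.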
Kir21 block: Kir2.1 (mouse) channel inhibition; 310,000 compounds, 0.85% hits; HEK293-Kir2.1, FluxOR thallium flux fluorescence; stronger effect = lower value; B-score at 10 µM;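 active = fluorescence ratio B-score at or below minus 3 SD of library scores, with starting-brightness B-score within 2 SD, cut at about -4.2 in these data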;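 note: channel flux triggered by added potassium and thallium sulfate stimulus; B-score of peak minus minimum fluorescence over baseline after thallium stimulus; more negative B-score means stronger Kir2.1 block with less thallium influx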
The depositor's hits bear a star; i = inactive; x = not tested or not shown. Hits are enriched below; roughly 3.7% of the tested compounds scored in any of these assays.

SMILES	hERG protect	KCNK3 block	KCNQ1 inh	KCNK9 block	KCNQ1 act	Kir21 block
CC(C)N(NC(=O)c1cccc2ccccc12)C(C)C	-4.0	i	i	i	i	0.44
Cc1ccc(C)c(NC(=S)NCCc2ccc(F)cc2)c1	-3.7	i	i	i	i	-4.5*
COc1cccc(NC(=O)CSc2nnc(Cc3cccs3)n2-c2ccc(C)cc2)c1	-6.1	i	i	i	i	0.01
C=CCNC(=O)c1onc(CSc2cc(C)ccc2C)c1C(=O)O	-9.4	i	i	i	i	0.09
O=C(Nc1ccc([N+](=O)[O-])cn1)C1CC1	-4.9	i	i	i	i	0.89
COc1cccc(OCC(=O)NNC(=O)C(=O)Nc2ccc(OC)cc2OC)c1	22.8*	i	i	i	11*	0.56
CCn1cc(CNC(=O)c2cc(COc3ccc(F)cc3Cl)on2)cn1	-4.0	i	i	i	i	0.26
CN(CC(=O)Nc1ccccc1Cl)CC(=O)Nc1c(F)cccc1F	5.2*	i	i	i	i	-0.02
C=CCn1c(Br)nc2c1c(=O)[nH]c(=O)n2C	5.5*	i	i	i	i	-0.54
O=C(COc1ccccc1Cl)NCCCNC(=O)c1cnccn1	-6.2	i	i	i	i	0.19
Cc1ccc(NS(=O)(=O)c2cc(C(=O)NCCSC3CCCCC3)ccc2C)cc1	-6.3	i	i	i	i	0.24
CCOC(=O)CN1C(=O)N[C@@H](c2cccc(F)c2)C(C(=O)OC)=C1C	-7.3	i	i	i	i	-6.09*
CN(C)S(=O)(=O)c1ccc(NC=O)cc1	-8.4	i	i	i	i	-0.05
Cc1noc(/C=C/c2ccc(-c3ccccc3Cl)o2)c1[N+](=O)[O-]	-5.8	i	7*	i	i	0.76
O=C(Nc1cc(C(F)(F)F)ccc1Cl)C(NCc1ccccc1)c1ccccc1 (stereo unspecified)	-21.1	i	11*	-7.11*	i	-0.39
CC(=O)Nc1ccc(N/C=C/C(=O)c2ccc(C)o2)cc1	-4.5	i	i	i	i	-0.76
COCc1ccc(C(=O)NC2CCCc3c2cnn3-c2cc(C)cc(C)c2)s1 (stereo unspecified)	-16.3	i	i	i	i	-0.66
C=CCc1ccc(OCCN2CCc3ccccc3C2)c(OC)c1	-12.0	i	i	i	i	-10.2*
CC(=O)Nc1ccc(NC(=O)C(C)Sc2nc3ccccc3c(=O)n2CC2CCCO2)cc1 (stereo unspecified)	-17.9	i	i	i	i	-2.56
COc1cc(-c2nc(C(=O)NC3CCN(Cc4ccccc4)CC3)cc3c2[nH]c2ccccc23)cc(OC)c1OC	-29.4	i	6*	i	i	-1.26
CCn1nc(NS(=O)(=O)c2ccc([N+](=O)[O-])cc2)c2cc3cccc(C)c3nc21	-6.6	i	9*	i	i	2.9
O=C(NC(=S)Nc1cc(C(F)(F)F)ccc1Cl)c1ccccc1	4.7*	i	i	i	i	1.26
Cc1ccc(-n2nc3ccc(N)cc3n2)c(C)c1	7.0*	i	i	i	i	0.02
Cc1cc(C)c(S(=O)(=O)NCc2ccc3c(c2)OCO3)cc1C	-7.3	i	i	i	i	-4.26*
COC(=O)c1sccc1NC(=O)c1ccccc1C(=O)O	-8.1	i	i	i	i	-0.1
SMILES	hERG protect	KCNK3 block	KCNQ1 inh	KCNK9 block	KCNQ1 act	Kir21 block
COc1ccc(CNC(=S)Nc2ccc(F)c(Cl)c2)cc1OC	4.9*	i	i	i	i	-0.89
COc1ccc(CCN(C(=O)Cn2nnc3ccccc32)C(C(=O)NCC2CCCO2)c2ccncc2)cc1OC (stereo unspecified)	39.3*	i	i	i	i	0.25
C=CCc1ccc(OCCCCN2CC(C)OC(C)C2)c(OC)c1 (stereo unspecified)	4.9*	i	i	i	i	-0.78
Cc1cc(C)c(S(=O)(=O)NCCc2ccccc2)c(C)c1	-6.3	i	i	i	i	-10.1*
Cc1cccc(/C=C/C(=O)c2ccc([N+](=O)[O-])o2)c1	-17.1	i	8*	i	i	-1.2
O=C(Nc1ccc([N+](=O)[O-])cc1)Nc1cnccn1	-15.8	i	12*	i	i	0.93
C=CCn1c(NS(=O)(=O)c2ccccc2)c(S(=O)(=O)c2ccc(C)cc2)c2nc3ccccc3nc21	-6.2	i	i	i	i	-0.53
CCOc1ccc2nc(SCC(=O)NNC(=O)c3ccco3)c(C)cc2c1	0.7	i	i	i	i	-0.28
COc1ccccc1N1CCN(Cc2cnc3ccc(Cl)cn23)CC1	-3.8	i	i	i	i	-0.2
COc1ccc2[nH]c(=O)c(CN(CCN3CCCC3)C(=O)Nc3ccccc3Cl)cc2c1	-13.4	i	i	i	i	1.05
C=CCSc1nc(N)c(C(=O)Nc2ccccc2)cc1C#N	-7.9	i	i	i	i	0.29
COc1ccc(CCN(C)C(=O)c2cnc(C)cn2)cc1OC	-5.9	i	i	i	i	-0.02
Cn1nc(C(F)(F)F)c2cc(C(=O)Nc3ccc(F)cc3F)sc21	-4.5	i	i	-7.24*	i	0.75
COc1ccc2cc(N=Cc3nc(-c4ccc(C)cc4)oc3O)cnc2c1	-16.3	i	i	i	i	-0.81
CSCCOC(=O)COc1ccc(/C=N/NC(=O)c2c(Cl)cnn2C)cc1	-9.5	i	i	i	i	0.58
COc1ccccc1NC(=O)Cn1c(CCC(=O)O)ccc1-c1ccc(C)cc1	-9.0	i	i	i	i	-1.07
CCn1c(C)nc2cc(-c3nnc(-c4c(-c5ccccc5)noc4C)o3)ccc21	34.3*	i	i	i	i	0.12
CN(C)CCNC(=O)/C(=C/c1ccc(-c2cccc(Cl)c2)o1)NC(=O)c1ccccc1	-18.7	i	i	i	i	-4.59*
S=c1nc(COc2ccccc2)[nH]c2ccccc12	76.2*	i	i	i	92*	0.24
CC(OC(=O)c1cccc(S(=O)(=O)N2CCCC2)c1)C(=O)NC1CCCCC1C (stereo unspecified)	-9.3	i	i	i	i	0.74
